Data reported in ChEMBL document CHEMBL4665866, “Generation, optimization and characterization of novel anti-prion compounds” (Bioorg Med Chem, 2020).

Assays:
Format in all cases: cell-based
N2a = assay: Anti-prion activity against Scrapie prion protein in mouse N2a-FK cells assessed as residual activity at 10 uM after 48 hrs by immunoblotting analysis relative to control
Outline: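 FK-1-infected N2a cells were seeded overnight at 37 °C, then exposed to 10 µM compound for 48 h. Lysates were treated with 20 μg/mL proteinase K at 37 °C for 30 min, then 15% SDS-PAGE and western blot for PrP^Sc. PrP^Sc ratio is % of solvent-treated control (100%), Tukey-Kramer comparison, mean ± SD.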

[1] = Anti-prion activity against Scrapie prion protein in mouse N2a-FK cells after 48 hrs by immunoblotting analysis
Outline: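 N2a cells persistently infected with FK-1 prion strain, seeded overnight at 37 °C, then exposed to compound at 1, 5 and 10 µM for 48 h. Lysates digested with 20 μg/mL proteinase K at 37 °C for 30 min, run on 15% SDS-PAGE, and western blotted. PrP^Sc band intensity was plotted against concentration and fitted to a Boltzmann sigmoid for IC50. Mean ± SD from at least three experiments.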

[2] = Anti-prion activity against RML prion protein in mouse N2a cells by Western blotting analysis
[3] = Anti-prion activity against 22L prion protein in mouse N2a cells by Western blotting analysis

Structure (SMILES) | Activity (N2a) [%] | other results
Cc1cccc(C#C[C@]2(O)CCCC[C@@H]2NCc2ccccc2)c1 | 93.7 | 
Cc1cccc(CN[C@H]2CCCC[C@@]2(O)C#Cc2ccccc2)c1 | 84.8 | 
O=C1O[C@@]2(C#Cc3ccccc3)CCCC[C@@H]2N1Cc1ccccc1 | 68.4 | 
OC(C#Cc1ccccc1)CNCc1ccccc1 (centres undefined) | 120 | 
O[C@@]1(/C=C/c2ccccc2)CCCC[C@@H]1NCc1ccccc1 | 81.6 | 
O[C@@]1(C#Cc2ccccc2)CCCC[C@@H]1NCc1ccccc1 | 100 | 
C(#C[C@@]12CCCC[C@@H]1N2Cc1ccccc1)c1ccccc1 (mixture of isomers) | 96.7 | 
O[C@@]1(C#Cc2ccccc2)CCCC[C@@H]1NCc1ccccc1F (mixture of isomers) | 68.6 | 
O[C@@]1(C#Cc2ccc(F)cc2)CCCC[C@@H]1NCC1CCCCC1 (racemic) | 35.5 | IC50 [1]: 5.6 µM
OC1(C#Cc2ccccc2)CCCCC1NCc1ccccc1 (racemic) | 85.8 | IC50 [2]: 3.21 µM; IC50 [3]: 8.25 µM
O[C@@]1(C#Cc2ccccc2)CCCC[C@@H]1NCC1CCCCC1 (racemic) | 32.7 | IC50 [1]: 4.7 µM
CC(C)(C)OC(=O)N1CC[C@@](O)(C#Cc2ccccc2)[C@@H](NCc2ccccc2)C1 (racemic) | 108 | 
CCOC(=O)CN(Cc1ccccc1)[C@H]1CCCC[C@@]1(O)C#Cc1ccccc1 (racemic) | 76.1 | 
COC(=O)c1ccc(C#C[C@]2(O)CCCC[C@@H]2NCc2ccccc2)cc1 (racemic) | 84.8 | 
COC(=O)c1cccc(C#C[C@]2(O)CCCC[C@@H]2NCc2ccccc2)c1 (racemic) | 83.7 | 
COC(=O)c1ccccc1C#C[C@]1(O)CCCC[C@@H]1NCc1ccccc1 (racemic) | 103 | 
COc1ccc(C#C[C@]2(O)CCCC[C@@H]2NCc2ccccc2)cc1 (racemic) | 75.7 | 
COc1ccc(CN[C@H]2CCCC[C@@]2(O)C#Cc2ccccc2)cc1 (racemic) | 83.3 | 
Cc1ccc(C#C[C@]2(O)CCCC[C@@H]2NCC2CCCCC2)cc1 (racemic) | 75.2 | 
Cc1ccc(CN[C@H]2CCCC[C@@]2(O)C#Cc2ccccc2)cc1 (racemic) | 75.5 | 

Structure (SMILES) | Activity (N2a) [%] | other results
N[C@H]1CCCC[C@@]1(O)CCc1ccccc1 (racemic) | 88 | 
O=C(N[C@H]1CCCC[C@@]1(O)CCc1ccccc1)c1ccccc1 (racemic) | 126 | 
O=S(=O)(N[C@H]1CCCC[C@@]1(O)CCc1ccccc1)c1ccccc1 (racemic) | 112 | 
OC1(CN[C@H]2CCCC[C@@]2(O)C#Cc2ccccc2)CCCCC1 (racemic) | 77.5 | 
O[C@@]1(C#Cc2ccc(Cl)cc2)CCCC[C@@H]1NCc1ccccc1 (racemic) | 77.5 | 
O[C@@]1(C#Cc2ccc(F)cc2)CCCC[C@@H]1NCc1ccccc1 (racemic) | 95.1 | 
O[C@@]1(C#Cc2cccc(F)c2)CCCC[C@@H]1NCc1ccccc1 (racemic) | 74.5 | 
O[C@@]1(C#Cc2ccccc2)CCCCC[C@@H]1NCc1ccccc1 (racemic) | 75.7 | 
O[C@@]1(C#Cc2ccccc2)CCCC[C@@H]1N1CC[C@@H]2CCCC[C@H]2C1 (racemic) | 66.7 | 
O[C@@]1(C#Cc2ccccc2)CCCC[C@@H]1N1CCc2ccccc2C1 (racemic) | 86 | 
O[C@@]1(C#Cc2ccccc2)CCCC[C@@H]1NCC1CCCC1 (racemic) | 54.8 | 
O[C@@]1(C#Cc2ccccc2)CCCC[C@@H]1NCc1ccc(F)cc1 (racemic) | 58.8 | 
O[C@@]1(C#Cc2ccccc2)CCCC[C@@H]1NCc1cccc(F)c1 (racemic) | 61.2 | 
O[C@@]1(C#Cc2ccccc2)CCCC[C@@H]1NCc1ccccc1Cl (racemic) | 96.1 | 
O[C@@]1(C#Cc2ccccc2)CCCC[C@@H]1NCc1ccccn1 (racemic) | 116 | 
O[C@@]1(C#Cc2ccccc2)CCCC[C@@H]1NCc1cccnc1 (racemic) | 63.4 | 
O[C@@]1(C#Cc2ccccc2)CCCC[C@@H]1NCc1ccco1 (racemic) | 103 | 
O[C@@]1(C#Cc2ccccc2)CCCC[C@@H]1NCc1ccncc1 (racemic) | 102 | 
O[C@@]1(C#Cc2ccccc2)CCOC[C@@H]1NCc1ccccc1 (racemic) | 85.2 | 
O[C@@]1(C#Cc2ccccc2F)CCCC[C@@H]1NCc1ccccc1 (racemic) | 80.7 | 
